Assay results as given in ChEMBL document CHEMBL1914440, “Discovery of potent, selective, and orally bioavailable alkynylphenoxyacetic acid CRTH2 (DP2) receptor antagonists for the treatment of allergic inflammatory diseases” (J Med Chem, 2011).
≈ marks a conversion by molar mass, not a printed value.

How the values were obtained:
[1] = target: T1, Prostaglandin D2 receptor 2 (Homo sapiens, UniProt Q9Y5Y4); test: Displacement of [3H]PGD2 from human CRTH2 expressed in chinese hamster CHO cells by liquid scintillation counting; format: cell-based
T1 sequence (Q9Y5Y4 whole entry): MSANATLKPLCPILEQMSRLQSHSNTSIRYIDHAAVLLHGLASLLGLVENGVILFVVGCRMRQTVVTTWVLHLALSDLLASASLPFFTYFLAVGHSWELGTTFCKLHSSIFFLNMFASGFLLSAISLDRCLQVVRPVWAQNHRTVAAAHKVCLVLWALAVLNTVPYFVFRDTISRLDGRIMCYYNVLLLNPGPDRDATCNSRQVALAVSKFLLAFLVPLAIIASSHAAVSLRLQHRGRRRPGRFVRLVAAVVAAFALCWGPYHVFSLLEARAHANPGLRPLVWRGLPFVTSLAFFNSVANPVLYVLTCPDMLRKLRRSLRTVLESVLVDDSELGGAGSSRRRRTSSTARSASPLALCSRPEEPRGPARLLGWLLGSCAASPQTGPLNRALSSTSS
How it was run: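 Scintillation proximity competition assay: 2–5 μg human CRTH2 cell membranes, 1.5 nM [3H]PGD2, WGA-SPA beads, 10 mM HEPES/KOH pH 7.4, 10 mM MnCl2, protease inhibitors, 1% DMSO; 90 min, room temperature, shaking. Nonspecific binding defined with 1 μM PGD2. Ki by Cheng–Prusoff, mean of ≥3 independent dose–response experiments.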

[2] = Half life in BALB/c mouse at 1 mg/kg, iv and 5 mg/kg, po by LC/MS/MS analysis; format: ADME, organism-based; details: in vivo
[3] = Half life in Sprague-Dawley rat at 1 mg/kg, iv and 5 mg/kg, po by LC/MS/MS analysis; format: ADME, organism-based; details: in vivo
[4] = Percentage unbound in human plasma; format: ADME, cell-free
[5] = Apparent permeability across human Caco2 cells at 1 uM after 2 hrs by LC/MS/MS analysis; format: ADME, cell-based; details: Caco-2
[6] = Intrinsic clearance in human liver microsomes assessed per mg of protein at 1 uM by LC/MS/MS analysis; format: ADME, Microsome
[7] = Percentage unbound in mouse plasma; format: ADME, cell-free
[8] = Thermodynamic solubility of the compound in 50 mM phosphate buffered saline at pH 7.4; format: physicochemical; details: read-out: Therm_solubility
How it was run: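 Thermodynamic solubility measured in 50 mM PBS at pH 7.4.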

[9] = Clearance in BALB/c mouse at 5 mg/kg, po by LC/MS/MS analysis; format: ADME, organism-based; set-up: dose 5 mg/kg, route oral; details: in vivo
[10] = Percentage unbound in rat plasma; format: ADME, cell-free
[11] = Intrinsic clearance in rat liver microsomes assessed per mg of protein at 1 uM by LC/MS/MS analysis; format: ADME, Microsome
[12] = Lipophilicity, log D of the compound at pH 7.4; format: physicochemical; details: buffer
[13] = Thermodynamic solubility of the compound in aqueous solution at pH 7.4; format: physicochemical; details: read-out: Therm_solubility
[14] = Oral bioavailability in BALB/c mouse at 5 mg/kg by LC/MS/MS analysis; format: ADME, organism-based; details: in vivo
How it was run: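 Mouse PK after a 5 mg/kg oral dose.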

[15] = AUC in BALB/c mouse at 1 mg/kg, po; format: ADME, organism-based; set-up: dose 1 mg/kg, route oral; details: plasma

Structure (SMILES)	Ki [1]	half-life [2]	half-life [3]	fraction unbound [4]	Papp at 2 h, 1 µM [5]	microsomal CLint at 1 µM [6]	fraction unbound [7]	solubility thermodynamic [8]	CL/F [9]	fraction unbound [10]	microsomal CLint at 1 µM [11]	logD [12]	solubility thermodynamic [13]	bioavailability [14]	AUC [15]
CCCS(=O)(=O)c1cccc(C#Cc2cc(Cl)ccc2OCC(=O)O)c1	9 nM	2.2 h	4.4 h	0.008	11.8 ×10⁻⁶ cm/s	11 µL/min/mg	0.024	760 µg/mL (≈ 1930 µM)	5 mL/min/kg	0.01	< 10 µL/min/mg				
CN(C)S(=O)(=O)c1cncc(C#Cc2cc(Cl)ccc2OCC(=O)O)c1	37 nM	4.4 h		0.033	1.8 ×10⁻⁶ cm/s		0.034		13.3 mL/min/kg	0.057		-1.4	193 µg/mL (≈ 489 µM)		
CS(=O)(=O)c1ccc(Cl)c(C#Cc2cc(Cl)ccc2OCC(=O)O)c1	3.5 nM			0.007			0.025		11.7 mL/min/kg	0.003				141%	1390 ng·h/mL
